The source made the active and inactive calls. No cut-off for these calls is given here.
Experiments:
Tubulin [1] = assay: Inhibition of tubulin polymerization; format: protein-complex assay, Homo sapiens
How it was run: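 Tubulin at 10 µM in 0.8 M monosodium glutamate pH 6.6 with varying drug, preincubated 15 min at 30 °C, then chilled on ice. Assembly started with 0.4 mM GTP and followed as turbidity at 350 nm for 20 min at 30 °C. IC50 taken from the extent of assembly.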

MCF7 = assay: Growth inhibition of human MCF7 cells after 48 hrs; format: functional, cell-based; details: MCF7, 48 h
Tubulin (Homo sapiens) = Tubulin (Homo sapiens) (UniProt P68371+Q9H4B7+P0DPH7+P68366+Q13509+Q71U36+P04350+Q3ZCM7+P07437+P68363+Q9BQE3+Q6PEY2+Q13885+Q9BVA1+Q9BUF5); assay: Inhibition of [3H]colchicine binding to tubulin at 5 uM; format: protein-complex assay
Tubulin [2] = assay: Displacement of MTC from tubulin; format: protein-complex assay, Homo sapiens
HeLa [3] = assay: Induction of apoptosis in HeLa cells assessed as PARP1 ceavage at 100 uM; format: functional, cell-based; details: Homo sapiens
How it was run: (§1)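 HeLa cells given 10 µM for 24 h, or 100 µM for 3 h followed by 24 h recovery. Total extracts from 2.5 × 10⁶ cells analysed by western blot with anti-PARP-1 mAb C-2-10 and an HRP anti-mouse secondary, ECL detection. PARP-1 proteolysis taken as the marker of caspase activation.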

HeLa [4] = assay: Cell cycle arrest in HeLa cells assessed as accumulation of A0 sub-G1 DNA content at 10 uM after 24 hrs; format: functional, Homo sapiens
How it was run: (§2)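 HeLa cells in DMEM with 10% FCS, 37 °C, 5% CO2. Subconfluent cells trypsinized, seeded at 2.5 × 10⁵ cells/mL and exposed to 10 µM for 24 h (0.1% DMSO in parallel samples). Harvested either at once or after another 24 h in drug-free medium. Ethanol-fixed, stained with propidium iodide plus RNase A, ≥10 000 cells flow-analysed. Values are % of cells per phase; one typical experiment.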

HeLa [5] = assay: Cell cycle arrets in HeLa cells assessed as accumulation at G1 phase at 10 uM after 24 hrs; format: functional, Homo sapiens; how it was run: as §2
HeLa [6] = assay: Cell cycle arrest in HeLa cells assessed as accumulation at S phase at 10 uM after 24 hrs; format: functional, Homo sapiens; how it was run: as §2
HeLa [7] = assay: Cell cycle arrest in HeLa cells assessed as accumulation at G2/M phase at 10 uM after 24 hrs; format: functional, Homo sapiens; how it was run: as §2
HeLa [8] = assay: Cell cycle arrest in HeLa cells assessed as accumulation at >4C phase at 10 uM after 24 hrs; format: functional, Homo sapiens; how it was run: as §2
HeLa [9] = assay: Cell cycle arrest in HeLa cells assessed as accumulation of A0 sub-G1 DNA content at 10 uM after 24 hrs with further incubation in drug free medium for 24 hrs; format: functional, Homo sapiens; how it was run: as §2
HeLa [10] = assay: Cell cycle arrets in HeLa cells assessed as accumulation at G1 phase at 10 uM for 24 hrs with further incubation in drug free medium for 24 hrs; format: functional, Homo sapiens; how it was run: as §2
HeLa [11] = assay: Cell cycle arrest in HeLa cells assessed as accumulation at S phase at 10 uM after 24 hrs with further incubation in drug free medium for 24 hrs; format: functional, Homo sapiens; how it was run: as §2
HeLa [12] = assay: Cell cycle arrest in HeLa cells assessed as accumulation at G2/M phase at 10 uM after 24 hrs with furthur incubation in drug free medium for 24 hrs; format: functional, Homo sapiens; how it was run: as §2
HeLa [13] = assay: Cell cycle arrest in HeLa cells assessed as accumulation at >4C phase at 10 uM after 24 hrs with furthur incubation in drug free medium for 24 hrs; format: functional, Homo sapiens; how it was run: as §2
HeLa [14] = assay: Induction of apoptosis in HeLa cells assessed as PARP1 ceavage at 10 uM; format: functional, cell-based; details: Homo sapiens; how it was run: as §1

IC50 (Tubulin [1]) [nM]	IC50 (MCF7) [nM]	inhibition (Tubulin (Homo sapiens)) [%]	Ka (Tubulin [2]) [M⁻¹]	SMILES	also measured
2600	34	68	5.21e+06	COc1cc(Sc2c[nH]c3ccccc23)cc(OC)c1OC	
6800	95	31		COc1cc(Sc2c[nH]c3ccc(OCCO)cc23)cc(OC)c1OC	
3300	18	69	6.38e+06	COc1ccc2[nH]c(C)c(Sc3cc(OC)c(OC)c(OC)c3)c2c1	
4100	22	61	3.05e+06	COc1ccc2[nH]cc(Sc3cc(OC)c(OC)c(OC)c3)c2c1	
				COc1cc([C@@H]2c3cc4c(cc3[C@@H](O[C@@H]3O[C@@H]5CO[C@@H](C)O[C@H]5[C@H](O)[C@H]3O)[C@H]3COC(=O)[C@H]23)OCO4)cc(OC)c1O	Activity (HeLa [3]): Active
6300	190	26		COc1cc(Sc2c[nH]c3ccc(O)cc23)cc(OC)c1OC	
			1.3e+06	COC(=O)c1[nH]c2ccc(Cl)cc2c1Sc1cc(OC)c(OC)c(OC)c1	
11000	> 2500			COc1ccccc1Sc1c[nH]c2ccc(Cl)cc12	
2600	77	51	810000	COc1cc(Sc2c[nH]c3ccc(Cl)cc23)cc(OC)c1OC	
9400	1200	33		Cc1cc(C)cc(Sc2c[nH]c3ccc(Cl)cc23)c1	
2700	82	59	2.07e+06	COc1cc(Sc2c(C)[nH]c3ccc(Cl)cc23)cc(OC)c1OC	
16000	560			COc1cc(Sc2c[nH]c3ccc([N+](=O)[O-])cc23)cc(OC)c1OC	
3300	160	39		COc1cc(Sc2c[nH]c3ccc(F)cc23)cc(OC)c1OC	
2100	16	76		CCOc1ccc2[nH]cc(Sc3cc(OC)c(OC)c(OC)c3)c2c1	
1600	43	65	2.76e+06	COc1cc(Sc2c[nH]c3ccc(Br)cc23)cc(OC)c1OC	Activity (HeLa [4]): 6.5%; Activity (HeLa [5]): 1.8%; Activity (HeLa [6]): 8.9%; Activity (HeLa [7]): 56.1%; Activity (HeLa [8]): 4.2%; Activity (HeLa [9]): 4.5%; Activity (HeLa [10]): 3.5%; Activity (HeLa [11]): 10.5%; Activity (HeLa [12]): 53.1%; Activity (HeLa [13]): 26%; Activity (HeLa [14]): inactive
2700	16	56	1.96e+06	COc1cc(Sc2c[nH]c3ccc(C)cc23)cc(OC)c1OC	
13000	260			COc1cc(Sc2c[nH]c3ccc(N)cc23)cc(OC)c1OC	
2700	68	61	2.31e+06	COc1cc(Sc2c[nH]c3ccc(I)cc23)cc(OC)c1OC	
6800	46	61	5.5e+06	COc1cc(Sc2c(C)[nH]c3ccccc23)cc(OC)c1OC	
19000	1500			COc1cc(Sc2c[nH]c3ccc(OC(C)C)cc23)cc(OC)c1OC	
> 40000	260			COc1cc(Sc2c[nH]c3ccc(OCCOCc4ccccc4)cc23)cc(OC)c1OC	

SMILES	IC50 (Tubulin [1]) [nM]	IC50 (MCF7) [nM]	inhibition (Tubulin (Homo sapiens)) [%]	Ka (Tubulin [2]) [M⁻¹]	also measured
COC(=O)c1[nH]c2ccccc2c1Sc1cc(OC)c(OC)c(OC)c1				570000	
COc1ccc(-c2ccc(OC)c(=O)cc2)c(OC)c1OC				470000	
COc1ccc(/C=C\c2cc(OC)c(OC)c(OC)c2)cc1O [COMBRETASTATIN A4]		17			

From ChEMBL document CHEMBL1143683, “Arylthioindole inhibitors of tubulin polymerization. 3. Biological evaluation, structure-activity relationships and molecular modeling studies” (J Med Chem, 2007)
